The record followed here is ChEMBL document CHEMBL1148966, “Cytotoxic steroidal saponins from Polygonatum zanlanscianense” (J Nat Prod, 2004).

In brackets after ≈: the same amount, converted by molar mass.

In the assay the test system is HeLa. Briefly: Cytotoxicity against human HeLa cells after 72 hrs by MTT assay. In kind it is functional, cell-based. Summed up:
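HeLa cells in 96-well microplates; viability by MTT colorimetric assay, optical density read at 570 nm on a plate reader; IC50 reported in µg/mL. Cisplatin run as positive control.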

The IC50 is the concentration at which inhibition is half-maximal. Read a high IC50 as weaker potency. Compound `C[C@@H]1CC[C@@]2(OC1)O[C@H]1C[C@H]3[C@@H]4CC=C5C[C@@H](O[C@@H]6O[C@H](CO)[C@@H](O[C@@H]7OC[C@@H](O)[C@@H](O[C@@H]8O[C@@H](C)[C@H](O[C@@H]9O[C@@H](C)[C@H](O)[C@@H](O)[C@H]9O)[C@@H](O)[C@H]8O)[C@@H]7O)[C@H](O)[C@H]6O[C@@H]6O[C@@H](C)[C@H](O)[C@@H](O)[C@H]6O)CC[C@]5(C)[C@H]4CC[C@]3(C)[C@H]1[C@@H]2C` [PARISSAPONIN PB] registered an IC50 of 3.14 µg/mL (≈ 2.74 µM).
In the case of `CC1=CC(=O)CC(C)(C)[C@H]1CC[C@@H](C)O[C@@H]1O[C@H](CO[C@@H]2O[C@H](CO)[C@@H](O)[C@H](O)[C@H]2O)[C@@H](O)[C@H](O)[C@H]1O` it was 20.1 µg/mL (≈ 37.5 µM).
The figure for `C[C@H]1O[C@@H](O[C@H]2CC[C@@]3(C)C(=CC[C@H]4[C@@H]5C[C@@H]6O[C@@]7(OC[C@H](CO)C[C@@H]7O)[C@@H](C)[C@@H]6[C@@]5(C)C(=O)C[C@@H]43)C2)[C@H](O)[C@@H](O)[C@H]1O[C@@H]1O[C@H](CO)[C@@H](O)[C@H](O)[C@H]1O` [POLYGONATOSIDE C] is 7.45 µg/mL (≈ 9.69 µM); for `C[C@@H]1CC[C@@]2(OC1)O[C@H]1C[C@H]3[C@@H]4CC=C5C[C@@H](O[C@@H]6O[C@H](CO)[C@@H](O[C@@H]7OC[C@@H](O)[C@@H](O)[C@@H]7O)[C@H](O)[C@H]6O[C@@H]6O[C@@H](C)[C@H](O)[C@@H](O)[C@H]6O)CC[C@]5(C)[C@H]4CC[C@]3(C)[C@H]1[C@@H]2C` it is 14.6 µg/mL (≈ 17 µM); for `C[C@@H]1O[C@@H](O[C@H]2[C@H](O)[C@@H](O)[C@H](O[C@H]3CC[C@@]4(C)C(=CC[C@H]5[C@@H]6C[C@@H]7O[C@]8(CC[C@@H](CO[C@@H]9O[C@H](CO)[C@@H](O)[C@H](O)[C@H]9O)CO8)[C@@H](C)[C@@H]7[C@@]6(C)CC[C@@H]54)C3)O[C@@H]2CO)[C@H](O)[C@H](O)[C@H]1O` [POLYGONATOSIDE D] it is 5.83 µg/mL (≈ 6.47 µM).
The figure for `C[C@@H]1CC[C@@]2(OC1)O[C@H]1C[C@H]3[C@@H]4CC=C5C[C@@H](O[C@@H]6O[C@H](CO)[C@@H](O)[C@H](O[C@@H]7O[C@H](CO)[C@@H](O)[C@H](O)[C@H]7O)[C@H]6O[C@@H]6O[C@@H](C)[C@H](O)[C@@H](O)[C@H]6O)CC[C@]5(C)[C@H]4CC[C@]3(C)[C@H]1[C@@H]2C` [GRACILLIN] is 12.7 µg/mL (≈ 14.4 µM).
`C[C@H]1[C@H]2[C@H](C[C@H]3[C@@H]4CC=C5C[C@@H](O[C@@H]6O[C@H](CO)[C@H](O[C@@H]7O[C@H](CO)[C@@H](O)[C@H](O)[C@H]7O[C@@H]7O[C@H](CO)[C@@H](O)[C@H](O)[C@H]7O)[C@H](O)[C@H]6O)CC[C@]5(C)[C@H]4CC[C@]23C)O[C@]12CC[C@@H](CO)CO2` displayed an IC50 of 5.24 µg/mL (≈ 5.71 µM). Compared with the last compound, the IC50 is about 2.4-fold lower.
`C[C@@H]1CC[C@@]2(OC1)O[C@H]1C[C@H]3[C@@H]4CC=C5C[C@@H](O[C@@H]6O[C@H](CO)[C@@H](O)[C@H](O)[C@H]6O[C@@H]6O[C@@H](C)[C@H](O)[C@@H](O)[C@H]6O)CC[C@]5(C)[C@H]4CC[C@]3(C)[C@H]1[C@@H]2C` [OPHIOPOGONIN C] returned an IC50 of 6.23 µg/mL (≈ 8.62 µM).
Regarding `C[C@H]1[C@H]2[C@H](C[C@H]3[C@@H]4CC=C5C[C@@H](O[C@@H]6O[C@H](CO)[C@H](O[C@@H]7O[C@H](CO)[C@@H](O)[C@H](O)[C@H]7O)[C@H](O)[C@H]6O)CC[C@]5(C)[C@H]4CC(=O)[C@]23C)O[C@]12CC[C@@H](CO[C@@H]1O[C@H](CO)[C@@H](O)[C@H](O)[C@H]1O)CO2`, 5.13 µg/mL (≈ 5.51 µM) corresponded to half-maximal inhibition (IC50).
On to `C[C@H]1O[C@@H](O[C@H]2CC[C@@]3(C)C(=CC[C@H]4[C@@H]5C[C@@H]6O[C@]7(CC[C@@H](CO[C@@H]8O[C@H](CO)[C@@H](O)[C@H](O)[C@H]8O)CO7)[C@@H](C)[C@@H]6[C@@]5(C)C(=O)C[C@@H]43)C2)[C@H](O)[C@@H](O)[C@H]1O[C@@H]1O[C@H](CO)[C@@H](O)[C@H](O)[C@H]1O` [POLYGONATOSIDE A], for which half-maximal inhibition (IC50) was put at 5.06 µg/mL (≈ 5.53 µM).
In the case of `C[C@@H]1O[C@@H](O[C@H]2[C@H](O[C@H]3CC[C@@]4(C)C(=CC[C@H]5[C@@H]6C[C@@H]7O[C@]8(CC[C@@H](CO)CO8)[C@@H](C)[C@@H]7[C@@]6(C)CC[C@@H]54)C3)O[C@H](CO)[C@@H](O[C@@H]3O[C@@H](C)[C@H](O)[C@@H](O)[C@H]3O)[C@@H]2O)[C@H](O)[C@H](O)[C@H]1O` it was 3.62 µg/mL (≈ 4.09 µM).
